Sampled rows, rich in hits. Any-hit rate of the full collection: about 2%.
CCR6 antag – CCR6 receptor antagonists, primary screen, cell-based, CHO-K1, luminescence, beta-arrestin, uHTS; CHO-K1 CCR6 PathHunter beta-arrestin, CCL20-stimulated; inhibition, % at 20 µM; actives 0.49% (n = 340,000); AID 493098, 2011;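 active means compounds whose inhibition of the agonist-driven luminescence signal at 20 µM reaches about 50%, limit read from the data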;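 further: cells stimulated with CCL20 at 14 nM final; plate controls were DMSO with CCL20 for no effect and DMSO without agonist for full effect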
EBI2 antag – EBI2 receptor antagonists, beta-arrestin recruitment, primary screen, cell-based, luminescence, 7a,25-OHC stimulation, uHTS; inhibition, % at 5 µM; actives 0.81% (n = 360,000); 7a,25-OHC stimulated; G-protein coupled receptor 183 (Homo sapiens), P32249; in the data active means inhibition above about 38%;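 further: enzyme fragment complementation signal reports receptor beta-arrestin coupling in cells; 0% = agonist plus DMSO wells and 100% = wells without agonist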
Target sequence (P32249 whole entry, looked up, the tested form may be a part): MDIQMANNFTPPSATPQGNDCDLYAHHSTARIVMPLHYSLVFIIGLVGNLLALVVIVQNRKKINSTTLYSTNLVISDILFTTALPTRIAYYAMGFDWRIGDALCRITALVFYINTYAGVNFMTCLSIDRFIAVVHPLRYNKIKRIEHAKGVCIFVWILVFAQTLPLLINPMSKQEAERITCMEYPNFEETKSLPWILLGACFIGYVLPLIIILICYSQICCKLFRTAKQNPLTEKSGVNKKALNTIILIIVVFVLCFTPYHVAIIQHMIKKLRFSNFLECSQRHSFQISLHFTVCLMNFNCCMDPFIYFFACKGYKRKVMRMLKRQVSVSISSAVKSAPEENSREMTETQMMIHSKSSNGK
APJ antag – antagonists of human apelin receptor APJ, primary screen, CHO-K1 cells, beta-arrestin complementation, luminescence; AID 2521, 2010; P35414; inhibition, % at 20 µM; actives 0.32% (n = 330,000);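 active means inhibition above about 40% at 20 µM, limit read from the data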;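 further: cells challenged with 10 nM apelin-13 agonist together with compound; plate controls were apelin-13 plus DMSO wells for no effect and DMSO wells lacking apelin-13 for full effect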
CXCR6 inh – CXCR6 receptor inhibitors, primary screen, cell-based, beta-arrestin, luminescence, CHO-K1 PathHunter, 1536-well | AID 602244, 2012 | actives 0.36% (n = 360,000) | C-X-C chemokine receptor type 6 (Homo sapiens), O00574 | inhibition, % at 20 µM; in the data active means inhibition above about 34%, passing the limit was not always enough;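 further: antagonist mode with CXCL16 agonist at 10 nM final; 0% = 10 nM CXCL16 with DMSO and 100% = unstimulated wells without agonist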
Target sequence (O00574 whole entry, looked up): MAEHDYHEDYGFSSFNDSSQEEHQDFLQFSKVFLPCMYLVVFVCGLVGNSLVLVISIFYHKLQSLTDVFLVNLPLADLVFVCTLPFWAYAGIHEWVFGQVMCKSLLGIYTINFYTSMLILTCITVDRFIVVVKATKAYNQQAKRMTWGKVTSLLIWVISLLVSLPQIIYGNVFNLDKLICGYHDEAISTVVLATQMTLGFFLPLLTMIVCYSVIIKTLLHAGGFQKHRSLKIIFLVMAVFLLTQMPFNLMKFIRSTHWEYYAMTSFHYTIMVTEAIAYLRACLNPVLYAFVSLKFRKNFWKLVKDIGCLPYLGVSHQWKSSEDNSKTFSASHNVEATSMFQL
APJ agonist – agonists of human apelin receptor APJ, primary screen, CHO-K1 cells, PathHunter beta-arrestin, luminescence | 0% DMSO wells, 100% apelin | activation, % at 20 µM | actives 0.11% (n = 330,000) | AID 2520, 2010;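 active means activation more than six SD over the plate average, tested at 20 µM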;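 further: 0% = DMSO alone and 100% = apelin-13 at 10 nM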
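system = engineered CHO-K1 APJ arrestin reporter cells | input = 1000 cells per well | timing = overnight seeding, 90 min compound at 25 °C, 1 h detection | measured by = enzyme-fragment complementation luminescence | read-out = beta-arrestin recruitment to APJ as agonist activity, luminescent signal | control set = negative DMSO alone, positive Apelin-13 at 10 nM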
FXN GAA850 act – FXN promoter activators, primary screen, cell-based, luciferase luminescence, HEK293 lucGAA850. actives 0.56% (n = 360,000). activation, % at 6 µM. AID 540364, 2011. HEK293 lucGAA850 FXN promoter luciferase reporter, 24 h; percent of 10 µM SAHA response;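 active means activation above the average of all compounds screened plus 3 SD, cutoff fixed separately per campaign, cut at about 7.5% in these data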;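 further: 0% = DMSO wells and 100% = 10 µM SAHA wells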
EBI2 antag conf – EBI2 antagonist hit retest, beta-arrestin, confirmation, cell-based, single concentration, luminescence, 7a,25-OHC stimulation; shares compounds with EBI2 antag; 7a,25-OHC antagonism; actives 29% (n = 2,400); inhibition, % at 5 µM;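 active means inhibition of at least 50%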
EBI2 agonist – EBI2 agonist activity of antagonist hits, confirmation, counter-screen for EBI2 antagonist project, cell-based, single concentration, agonist mode, luminescence. shares compounds with EBI2 antag. 2,400 tested, under 10 active. EBI2-expressing cells, 60 min; 0% vehicle, 100% 7α,25-dihydroxycholesterol control. activation, % at 5 µM;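 active means activation of at least 50%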
bGal cs – E. coli beta-galactosidase enzyme inhibition, confirmation, counter-screen for EBI2 antagonist project, biochemical, luminescence, single concentration; shares compounds with EBI2 antag; purified beta-galactosidase, luminescent Galacton Star, 15 min; inhibition, % at 5 µM; actives 1% (n = 2,400);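 active means replicate-average signal at least 3 plate SD below neutral wells, shown as high inhibition, flagging enzyme-inhibiting false positives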;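 further: 0% = DMSO wells with enzyme and 100% = wells lacking enzyme; higher means stronger loss of beta-gal luminescence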
Numbers without * were called inactive; / = no result given.

SMILES | CCR6 antag | EBI2 antag | APJ antag | CXCR6 inh | APJ agonist | FXN GAA850 act | EBI2 antag conf | EBI2 agonist | bGal cs
O=[N+]([O-])c1ccc(-c2cnc(SC(c3ccccc3)c3ccccc3)[nH]2)cc1 | 27 | 49* | -2 | 22 | -2 | -2 | 38 | 0 | 6
Cc1ccc(CNC(=O)/C=C/c2ccc(S(=O)(=O)NCc3ccco3)cc2)cc1 | 14 | 44* | 4 | 14 | -2 | 0 | 27 | 0 | -1
Cc1ccc(Nc2ccc(NCc3ccccc3)nn2)cc1C | -3 | 65* | 4 | -11 | -4 | 4 | 45 | 1 | 5
Cc1cc(F)ccc1-c1cc(C(=O)Nc2ccccc2)[nH]n1 | / | 13 | / | -4 | / | 1 | / | / | /
O=C(NCc1ccc(Cl)cc1)C1CCC(CNc2c(N3CCCCC3)c(=O)c2=O)CC1 (centres undefined) | -2 | 50* | -36 | -2 | -2 | 0 | 26 | 2 | 2
Cc1cccc(C(=O)N2CCC(c3nc(-c4ccc(S(=O)(=O)N5CCOCC5)cc4)no3)CC2)c1 | 11 | 79* | -8 | 0 | -3 | 0 | 54* | 2 | 2
COc1ccc(NC(=O)N2CCCC(c3ccccc3)C2)cc1 (centres undefined) | 16 | 21 | 5 | 7 | -3 | 7 | / | / | /
COc1ccccc1N1CCN(C(=O)c2cc3cc(C)ccc3[nH]2)CC1 | 6 | 94* | 13 | -6 | -4 | 0 | 80* | 1 | 3
CC1(c2nnc(-c3ccc(Cl)cc3)o2)CC(c2c(Cl)cccc2Cl)=NO1 (centres undefined) | 7 | 52* | 8 | -14 | -6 | 0 | 60* | 0 | -18
COC(=O)c1ccc(Oc2ccc(S(=O)(=O)N3CCCCC3)cc2N)cc1 | 15 | 35* | 5 | 0 | -1 | -1 | 14 | 0 | 5
O=C(c1cc2cc(Cl)ccc2[nH]1)N1CCN(c2ccc(F)cc2)CC1 | -7 | 84* | -14 | -2 | 1 | 2 | 75* | -1 | -12
COc1ccc([C@H]2C[C@H](n3cc(-c4ccc(F)cc4)nn3)[C@@H](O)CN2C(=O)C2CCCCC2)cc1 | / | 19 | / | 1 | / | 1 | / | / | /
OCC1(CO)CCCC(CO)(CO)C1O | 2 | 0 | / | 2 | / | -1 | / | / | /
CCN1CCC(O)(C#Cc2ccccc2)CC1 | 9 | 11 | 14 | -6 | 1 | -1 | / | / | /
CCN1C(=O)[C@H]2[C@@H](c3ccc(C)cc3)N[C@]3(CCCN(Cc4cccn4C)C3=O)[C@H]2C1=O | / | -3 | / | -2 | / | 2 | / | / | /
COc1ccc2cc(C(=O)N3CCN(c4cccc(C)c4C)CC3)[nH]c2c1 | 9 | 85* | 6 | 6 | -1 | 3 | 57* | -1 | -15
Cn1ccsc1=NC(=O)c1ccc(Cl)c([N+](=O)[O-])c1 | -4 | -5 | -21 | 5 | -1 | 4 | / | / | /
C=CCNc1nc(NCCOC)c2sc(-c3ccccc3)cc2n1 | / | 25 | / | 10 | / | -1 | / | / | /
Cc1ccc2nc(-c3ccncc3)cc(C(=O)Nc3ccc(F)cc3C)c2c1 | -7 | 51* | 10 | -1 | 1 | 1 | 64* | 1 | 8
O=C(/C=C/c1cccs1)N1CCN(Cc2ccc3c(c2)OCO3)CC1 | 4 | 64* | -10 | 9 | 5 | 3 | 44 | -1 | -13
COc1ccc(NC(=O)C(OC(=O)Cn2cnc3c2c(=O)n(C)c(=O)n3C)c2ccccc2)cc1Cl (centres undefined) | 6 | 0 | / | -13 | / | 1 | / | / | /
Cc1ccc2c(c1)c1c3n2CCCNC3CCC1 (centres undefined) | 5 | -1 | 4 | 6 | 2 | 0 | / | / | /
CN1CCN(C(=O)CSc2ccc(Cl)cc2)CC1 | -11 | 47* | -42 | 8 | 1 | 3 | 20 | -1 | -19
COc1ccc(/C=C/C(=O)Nc2ccccc2)cc1OC | 13 | 0 | 6 | -6 | -1 | 2 | / | / | /
CCc1ccc(OCC(=O)Nc2ccc(S(=O)(=O)Nc3ccccn3)cc2)cc1 | 10 | 61* | 10 | -7 | -2 | 0 | 29 | -1 | 11
SMILES | CCR6 antag | EBI2 antag | APJ antag | CXCR6 inh | APJ agonist | FXN GAA850 act | EBI2 antag conf | EBI2 agonist | bGal cs
CCN(CC)c1ccc(S(=O)(=O)N2CCOCC2)cc1NC(=O)CNCc1cccc(Cl)c1 | 13 | 18 | / | 6 | / | 2 | / | / | /
O=C(c1cc2ccccc2o1)N1CCN(Cc2ccc3c(c2)OCO3)CC1 | 6 | 70* | 10 | -2 | -1 | -1 | 37 | 1 | 6
Cc1ccc(C)c(S(=O)(=O)Nc2ccc(C(N)=O)cc2)c1 | 11 | 4 | 3 | 9 | 0 | 0 | / | / | /
CC(=O)c1ccc(NC(=O)C(C)n2nc(-c3ccccc3)c3cc(Cl)ccc32)cc1 (centres undefined) | 0 | 44* | 13 | -7 | 1 | 3 | 7 | -1 | -7
CC1CCN(C(=O)c2cc3ccccc3c(=O)o2)CC1 | 7 | -2 | 10 | -2 | 0 | -1 | / | / | /
CCOC(=O)CN(C(=O)Cn1nnc(-c2ccc(OC)cc2)n1)C(C(=O)NC1CCCC1)c1ccc(F)cc1 (centres undefined) | 1 | 75* | 16 | -6 | -4 | -2 | 44 | 1 | 5
CCC(=O)c1ccc(OCC(=O)N2CCN(C(=O)c3ccccc3)CC2)cc1 | 0 | 21 | -45 | -5 | -2 | -1 | / | / | /
Cc1cc2nc(-c3ccc(C#N)cc3)c(Cc3cccc(F)c3)n2c(C)c1Br | / | 44* | / | 5 | / | / | 43 | -1 | -16
CC(=O)c1ccc(S(=O)(=O)N2CCN(c3ccnc4cc(Cl)ccc34)CC2)cc1 | / | 15 | / | 1 | / | -2 | / | / | /
COCC(=O)N(Cc1ccccc1)c1ccccn1 | -7 | 2 | -10 | -2 | -2 | -1 | / | / | /
